# Compound activity (PubChem)
# DENV2 CPE: inhibitors of DENV2 cytopathic effect, primary screen, cell-based, plate reader, single concentration; AID 651640, 2012; CPE inhibition, % at 9.99 µM; 1.7% of 350,000 active; DENV2-infected cells, cytopathic effect rescue; in the data active means CPE inhibition above about 20%, passing the limit was not always enough; inconclusive means no clear call, values can overlap the other calls; tested in BHK-21 cells;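 further: 0% = median of neutral control wells and 100% = median of positive control wells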
# E-sel inducer: E-selectin induction in HUVECs, primary screen, imaging, HUVEC, immunofluorescence imaging, single point; normalized: neutral wells 0, TNF-alpha wells 100; 0.37% of 260,000 active; P16581; activation, % at 7.58 µM;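 active means mean E-selectin-positive cell signal at least 10% of the positive control, reached in at least 60% of replicates, without over 20% cell loss; inconclusive means no rule given, readout overlaps actives, possibly toxicity-flagged; inactive means the rest, including those meeting only one limit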
#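 Read-out: % PE-positive cells | Test system: HUVEC | Doses: One compound dose added by pin transfer | Buffer or medium: EGM-2 over gelatin coat | Signal: Immunofluorescence imaging | Benchmarks: TNF-alpha, DMSO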
# SIRT5 inh: SIRT5 desuccinylase inhibitors, primary screen, biochemical, fluorescence imaging, single point, set 5. NAD-dependent protein deacylase sirtuin-5, mitochondrial (Homo sapiens), Q9NXA8. Purified SirT5, succinyl-peptide AMC, trypsin-coupled fluorescence. inhibition, % at 15 µM. 1.1% of 330,000 active. AID 652115, 2013; in the data active means inhibition above about 15%; inconclusive means no clear call, values can overlap the other calls
# Target sequence (Q9NXA8 whole entry, looked up): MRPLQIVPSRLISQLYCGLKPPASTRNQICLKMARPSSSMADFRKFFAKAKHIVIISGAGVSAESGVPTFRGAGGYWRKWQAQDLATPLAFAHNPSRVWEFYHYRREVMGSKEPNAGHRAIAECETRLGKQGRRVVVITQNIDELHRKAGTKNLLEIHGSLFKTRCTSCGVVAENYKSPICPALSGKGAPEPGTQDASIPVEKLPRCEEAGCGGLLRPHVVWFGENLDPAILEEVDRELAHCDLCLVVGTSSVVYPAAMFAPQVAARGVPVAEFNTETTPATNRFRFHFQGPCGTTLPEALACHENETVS
# Starred values were filed as active, the others as inactive; ? = inconclusive; nt = not tested or not shown; ! = not confirmed by another sample. Rows were chosen to be rich in hits. Some 2.9% of all compounds tested hit in one or more screens of this group.
SMILES,DENV2 CPE,E-sel inducer,SIRT5 inh
C[C@H]1CCCCO[C@H](CN(C)C(=O)Nc2ccc(C(F)(F)F)cc2)[C@@H](C)CN([C@@H](C)CO)C(=O)c2cc(NS(=O)(=O)c3ccc(F)cc3)ccc2O1,18,nt,4
Cc1cccc(-c2ccc([C@@H]3[C@H](CO)N4CCCCN(C(=O)c5ccncc5)C[C@@H]34)cc2)c1,18,0,nt
COc1ccc(S(=O)(=O)N2C[C@@H](O)COC[C@@H]3O[C@H](CC(=O)NCCCN(C)C)CC[C@H]32)cc1,12,0,-1
C[C@@H]1CN([C@H](C)CO)C(=O)c2cc(NS(=O)(=O)c3ccc(Cl)cc3)ccc2O[C@@H](C)CCCCO[C@H]1CN(C)Cc1ccc(Cl)c(Cl)c1,-9,0,5
C=CCNC(=O)[C@H]1[C@@H]2C(=O)O[C@@H](c3ccccc3)[C@@H](c3ccccc3)N2[C@@H](c2ccc(O)cc2)[C@]12C(=O)N(C(=O)OCCOC)c1ccc(C#Cc3ccc(OC)cc3)cc12,11,nt,8
CCOC(=O)CSc1nc2cc(S(=O)(=O)Nc3ccccc3OC)ccc2o1,-3,nt,0
C[C@H](CCC(=O)O)[C@H]1CC[C@H]2[C@@H]3CC[C@@H]4C[C@H](O)CC[C@]4(C)[C@H]3C[C@H](O)[C@]12C,30*!,0,1
COc1ccccc1NC(=O)N[C@@H]1CC[C@@H](CCNS(=O)(=O)c2ccc(Cl)cc2)O[C@H]1CO,20*,0,1
C[C@H](CO)N1C[C@H](C)[C@H](CN(C)Cc2ccc3c(c2)OCO3)Oc2ccc(NC(=O)CCCCCC(=O)Nc3ccccc3N)cc2C1=O,-4,nt,7
C[C@@H]1CN([C@@H](C)CO)C(=O)c2cc(NC(=O)Nc3ccc4c(c3)OCO4)ccc2O[C@@H]1CN(C)Cc1ccc(C(F)(F)F)cc1,-4,nt,17*
O=C(CNCc1ccccc1)NCCCN1CCCC1=O,-3,0,17*
Cc1ccc(S(=O)(=O)Nc2ccc3c(c2)C(=O)N([C@@H](C)CO)C[C@H](C)[C@H](CN(C)Cc2ccc(C(F)(F)F)cc2)OCCCC[C@H](C)O3)cc1,-25,nt,15*
COc1ccccc1NC(=O)N1CCCCN2[C@H](CO)[C@H](c3ccc(C#Cc4ccccc4)cc3)[C@@H]2C1,25*,0,5
CC(C)(C)c1csc(NC(=O)c2cccnc2Cl)n1,4,nt,1
CCN(CC)C(=O)CSc1nc(COc2ccccc2)nc2ccccc12,-2,0,0
COc1ccc(N(CC(=O)NCc2ccccc2C)S(=O)(=O)c2ccccc2[N+](=O)[O-])c(OC)c1,-5,nt,11
C[C@H]1CN([C@@H](C)CO)C(=O)Cc2cc(NC(=O)CCN3CCOCC3)ccc2O[C@@H]1CN(C)Cc1ccc(C(=O)O)cc1,17,0,nt
C[C@@H]1CCCCO[C@@H](CN(C)Cc2ccc3c(c2)OCO3)[C@@H](C)CN([C@H](C)CO)C(=O)c2cc(NC(=O)NC3CCCCC3)ccc2O1,-1,0,-1
C[C@H](CO)N1C[C@H](C)[C@@H](CN(C)Cc2ccc(C(=O)O)cc2)Oc2c(NS(=O)(=O)c3cccs3)cccc2C1=O,-8,0,9
C[C@@H]1CN([C@H](C)CO)S(=O)(=O)c2ccc(-c3cncnc3)cc2O[C@H]1CN(C)C,34*,0,-2
O=C(Nc1ccccc1[N+](=O)[O-])c1cc(S(=O)(=O)Nc2ccccn2)ccc1Cl,6,nt,0
Cc1ccc(S(=O)(=O)N(C)C[C@H]2OCCCC[C@H](C)Oc3ccc(NS(=O)(=O)c4ccc(F)cc4)cc3C(=O)N([C@H](C)CO)C[C@@H]2C)cc1,-5,0,20*
COc1ccc(S(=O)(=O)N(C)C[C@H]2Oc3ccc(NC(=O)Nc4ccc(F)cc4)cc3C(=O)N([C@H](C)CO)C[C@@H]2C)cc1,0,0,1
N#C/C(=C\Nc1ccccc1SC(F)(F)F)c1nc(-c2ccc(F)cc2)cs1,5,nt,19*
C[C@@H](NC(=O)C[C@H]1CC[C@@H]2[C@H](COC[C@H](O)CN2Cc2ccc(C(F)(F)F)cc2)O1)c1ccccc1,2,0,14
SMILES,DENV2 CPE,E-sel inducer,SIRT5 inh
CC(C)(C)c1ccc(C(=O)NCCC(=O)NCc2ccc(F)cc2)cc1,2,0,15*
O=C(/C=C/c1cn(-c2ccccc2)nc1-c1cccnc1)NCCN1CCOCC1,-1,2,5
CC1=CCC[C@@H]2[C@@](C)(CC/C(C)=C/C(=O)O)[C@H](C)CC[C@@]12C,25*,nt,nt
CCC(C(=O)NCc1ccccc1)n1c(CSCCOc2ccccc2)nc2ccccc21 (stereo not drawn),5,0,-2
COc1ccccc1-c1ccc([C@H]2[C@@H](CO)N3CCCCN(C(=O)NC4CCCC4)C[C@H]23)cc1,23*,0,-2
C/C(=N\N=C(N)N)c1cccc([N+](=O)[O-])c1,1,-1,-2
Cc1nnc(NC(=O)CN2CCN(Cc3c(Cl)cccc3Cl)CC2)s1,-2,0,-3
CNC[C@H]1Oc2ncc(C#Cc3ccccc3F)cc2C(=O)N([C@@H](C)CO)C[C@H]1C,71*,0,-2
COc1ccc(-c2ccc(C(=O)Nc3cccc(C(F)(F)F)c3)c3occc23)c(C)c1,-8,0,-5
CCOC(=O)N1CCN(C(=O)CNC(=O)c2ccc(Cl)cc2Cl)CC1,0,nt,-5
C[C@H](CO)N1C[C@H](C)[C@H](CN(C)Cc2cccc(C(F)(F)F)c2)Oc2ncc(C#Cc3ccc(F)cc3)cc2C1=O,20,0,2
CC(C)Cc1cc(CNC(=O)C2CCC(=O)N(CCc3cccc(F)c3)C2)on1 (stereo not drawn),3,0,0
CC(C)NC(=O)Nc1cccc2c1O[C@H](CN(C)Cc1ccc(Cl)c(Cl)c1)[C@H](C)CN([C@@H](C)CO)C2=O,17,30*,-4
CCCC(=O)Nc1ccc2c(c1)OC[C@H](C)N(C(=O)c1ccccn1)C[C@H](C)[C@@H](OC)CN(C)C2=O,-10,0,1
C[C@H](CO)N1C[C@H](C)[C@H](CN(C)C(=O)Nc2ccc3c(c2)OCO3)Oc2ccc(NC(=O)Nc3ccc(C(F)(F)F)cc3)cc2C1=O,0,1,15*
CC(C)[C@H](Nc1ccc(S(=O)(=O)N2CCOCC2)cc1[N+](=O)[O-])C(=O)OCC(=O)N(C(C)C)C(C)C,nt,0,nt
C[C@@H]1CN([C@H](C)CO)C(=O)c2cc(-c3cccnc3)cnc2O[C@H]1CN(C)C(=O)Nc1ccc(C(F)(F)F)cc1,10,0,-4
CCCc1nc2ccccc2c(C(=O)OCC(=O)N2CCc3ccccc32)c1CC,-9,nt,-2
COc1ccccc1NC(=O)Nc1ccc2c(c1)C(=O)N(C)C[C@H](OC)[C@H](C)CN(C)[C@H](C)CO2,nt,0,19*
Cc1n[nH]c(=O)c2c(NC(=O)CSc3nnc(-c4ccco4)n3C)oc(C)c12,-3,1,-4
COc1ccccc1Oc1nc2ccccn2c(=O)c1/C=C(\C#N)C(=O)Nc1c(C)n(C)n(-c2ccccc2)c1=O,-6,nt,-1
O=C(NC12CC3CC(CC(C3)C1)C2)c1cccc(OC(F)F)c1,-4,0,-2
Cc1nc2nc(-c3ccccc3)[nH]n2c(=O)c1C,0,nt,12
C[C@@H]1CCCCO[C@H](CN(C)C(=O)Nc2ccccc2)[C@@H](C)CN([C@H](C)CO)C(=O)c2cc(NS(=O)(=O)c3cn(C)cn3)ccc2O1,45*!,4,-1
CCOc1ccc(CN2CCNC(=O)C2CC(=O)NC2CCCCCC2)cc1 (stereo not drawn),-1,0,-5
COc1ccccc1NC(=O)N[C@@H]1CC[C@@H](CCNS(=O)(=O)c2ccc(Cl)cc2)O[C@@H]1CO,-12,0,0
O=C(N[C@@H]1C=C[C@@H](CC(=O)N2CCc3ccccc3C2)O[C@H]1CO)C1CCC1,1,0,-4
O=C(O)CCN1CC2([N+](=O)[O-])C=CC(=O)C([N+](=O)[O-])(C1)C2CC(=O)c1ccccc1 (stereo not drawn),2,nt,nt
